NR2E3 ag-1: inhibitors of NR2E3-RetCOR corepressor binding, primary screen, NR2E3 agonist project, biochemical, TR-FRET, GST-NR2E3, biotin-RetCOR; 1536-well; inhibition of corepressor binding, % at 4.78 µM; 320,000 tested, 0.12% active;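 active = percent inhibition above the cutoff of mean plus 3 SD of all tested compounds, set per screening campaign, cut at about 20% in these data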
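Material: NR2E3–RetCOR corepressor complex / Incubation: Compound–protein incubation for 5 h at 4 °C / Dosing: compound at 4.8 µM, single dose / Detection: time-resolved FRET / Benchmarks: high control biotin, low control 0.6% DMSO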
VLA-4 inh: inhibition in human VLA-4 binding assay, primary screen, VLA-4 allosteric modulator project, MLPCN library, flow cytometry, VLA-4 expressing cells | Integrin alpha-4 (Homo sapiens), P13612 | ligand binding flow cytometry | inhibition, % (about 7 µM as worked out from the volumes in the protocol) | 330,000 tested, 0.2% active | AID 2557, 2010; in the data active = inhibition above about 50%
NR2E3 ag-2: NR2E3 agonists in two-hybrid cells, primary screen, cell-based, luminescence, CHO-S, Gal4-NCOR/VP16-NR2E3. inhibition of corepressor binding, % at 3.98 µM. luciferase. 360,000 tested, 0.35% active;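 active = inhibition above the mean of all tested compounds plus 3 SD, cut at about 70% in these data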;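 note: higher means lower luciferase signal from less NR2E3 corepressor binding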
PG9 Ab binder: binders of HIV-1 gp120 antibody PG9, primary screen, biochemical, TR-FRET. HIV-1 gp120 / PG9 antibody interaction. TR-FRET gp120-PG9 antibody binding. inhibition, % at 6.7 µM. 360,000 tested, 0.43% active. AID 624416, 2012; in the data active = inhibition above about 8.5%
NR1D1 modulator: modulators of Rev-erb alpha DNA binding, primary screen, biochemical, FITC-DNA, fluorescence polarization, uHTS; Nuclear receptor subfamily 1 group D member 1 (Homo sapiens), P20393; Rev-erbα–FITC-DNA binding, 90 min; activity, % at 10 µM; 370,000 tested, 0.79% active; AID 1259318, 2017;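 active = activity above about 14%, limit read from the data; passing the limit was not always enough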
Target sequence (P20393 whole entry, looked up): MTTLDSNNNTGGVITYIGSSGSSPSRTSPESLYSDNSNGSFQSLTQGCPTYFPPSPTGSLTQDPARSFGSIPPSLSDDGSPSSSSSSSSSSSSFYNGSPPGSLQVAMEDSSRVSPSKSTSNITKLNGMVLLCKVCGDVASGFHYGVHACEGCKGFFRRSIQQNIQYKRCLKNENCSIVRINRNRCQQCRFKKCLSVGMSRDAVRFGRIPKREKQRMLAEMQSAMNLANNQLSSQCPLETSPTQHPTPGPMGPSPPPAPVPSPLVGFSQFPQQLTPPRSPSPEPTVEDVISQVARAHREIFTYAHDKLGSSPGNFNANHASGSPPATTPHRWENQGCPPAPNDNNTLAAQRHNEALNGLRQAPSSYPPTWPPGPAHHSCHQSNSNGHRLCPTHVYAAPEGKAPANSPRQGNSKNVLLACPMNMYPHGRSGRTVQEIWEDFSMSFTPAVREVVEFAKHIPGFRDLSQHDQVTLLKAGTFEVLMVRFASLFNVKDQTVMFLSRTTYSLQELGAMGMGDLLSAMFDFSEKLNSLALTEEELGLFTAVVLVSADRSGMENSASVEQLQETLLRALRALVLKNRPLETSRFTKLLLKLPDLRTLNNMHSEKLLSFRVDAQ
Rev-erbA confirm: modulators of Rev-erb alpha DNA binding, confirmation, biochemical, FITC-DNA, fluorescence polarization, single point | shares compounds with NR1D1 modulator | 90 min | activation, % at 25 µM | 3,000 tested, 61% active | AID 1259319, 2017;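 active = activation at or above a set limit, or at least 3 SD above the negative control mean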
RORg DNA counter: modulation of RORgamma DNA binding, dose response, counter-screen for Rev-erb alpha modulator project, biochemical, fluorescence polarization, FITC-DNA; 910 tested, 8% active; shares compounds with NR1D1 modulator; IC50, µM; AID 1259320, 2017; purified RORgamma protein-FITC-DNA binding;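 active = Compounds whose fitted half-maximal concentration for disrupting protein-DNA binding is below 10 micromolar; the record names Rev-erb in its text, so the target is in doubt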
Each line names hits and unclear results; the compound was inactive in the other large screens (follow-up assays come after a bar, where shown); ! = a repeat was not active. In the library only some 1.6% were active in any assay of this set; here they are far more common.

CC(C)(C)c1ccc(S(=O)(=O)N2CCCC(C(=O)NCc3ccco3)C2)cc1 (stereo not drawn)	none (no result: NR2E3 ag-1, VLA-4 inh, NR2E3 ag-2, PG9 Ab binder)
O=C(NC(=S)Nc1ccc2oc(-c3ccncc3)nc2c1)c1ccccc1F	NR1D1 modulator 37 | Rev-erbA confirm inactive
CSc1ccccc1-c1nnc(-c2ccc(Cl)cc2Cl)o1	none
COc1ccc(NC(=O)CSc2nc(-c3ccc(C)cc3)cc(C(F)(F)F)c2C#N)cc1	NR1D1 modulator 24 | Rev-erbA confirm 41 | RORg DNA counter 1.5
Cc1ccc(C(=O)C2=C(O)C(=O)N(Cc3cccnc3)C2c2cccc([N+](=O)[O-])c2)o1 (stereo not drawn)	none
COC(=O)c1c(C)[nH]c(C(=O)C(C)OC(=O)c2cc(C)oc2C)c1C (stereo not drawn)	none
CCOC(=O)c1cc(C)nn1-c1nc(Cl)cc(OC)n1	none
COc1ccc(-c2cc(C(F)(F)F)n3ncc(C(=O)NCC4CCCO4)c3n2)cc1 (stereo not drawn)	NR1D1 modulator 47 (no result: NR2E3 ag-1, VLA-4 inh) | Rev-erbA confirm 22
CSC1=C(C#N)C(c2ccccc2C)C(C#N)=C(N)N1 (stereo not drawn)	NR1D1 modulator 27 | Rev-erbA confirm inactive
COc1cc(N)c(C(=O)c2nccc3cc(OC)c(OC)cc23)cc1OC	none
Cc1csc2nc(NC(=O)c3ccccc3)sc(=O)c12	NR1D1 modulator 24 | Rev-erbA confirm inactive
COC(=O)c1cn(CC(=O)Nc2ccc(OC)cc2)c2ccccc12	none
CC1CCN(c2ccc3nnc(CCC(=O)Nc4ccc(F)c(F)c4)n3n2)CC1	NR1D1 modulator 28 | Rev-erbA confirm inactive
CCC(O)(c1ccc(NC(=O)OC(C)(C)C)cc1)c1cc(OC)cc(OC)c1 (stereo not drawn)	none (no result: NR2E3 ag-1, VLA-4 inh, NR2E3 ag-2, PG9 Ab binder)
Cc1cccc(N2CCN(c3ccc4cc(S(=O)(=O)N5CCCCC5)ccc4n3)CC2C)c1 (stereo not drawn)	NR1D1 modulator 78 | Rev-erbA confirm 49 | RORg DNA counter inactive
CC(=O)Nc1ccc(S(=O)(=O)Nc2ccn(Cc3ccccc3Cl)n2)cc1	NR1D1 modulator 14.7 (no result: NR2E3 ag-1, VLA-4 inh) | Rev-erbA confirm inactive
Cc1ccc(C)c(N2CCN(c3ccc4cc(S(=O)(=O)N5CCCCC5)ccc4n3)CC2)c1	none
COc1ccc(Oc2nnc(-c3ccc(C)cc3)c3ccccc23)cc1	NR1D1 modulator 27 | Rev-erbA confirm inactive
Cc1ccc(-c2cc(C(F)F)nc3sc4c(=O)[nH]cnc4c23)cc1	NR1D1 modulator 107 | Rev-erbA confirm 113 | RORg DNA counter inactive
O=C(CSc1nc2ccccc2nc1N1CCCCC1)NCc1ccc(Cl)cc1Cl	NR1D1 modulator 47 (no result: NR2E3 ag-1, VLA-4 inh, NR2E3 ag-2, PG9 Ab binder) | Rev-erbA confirm 41 | RORg DNA counter inactive
COc1ccc2ccccc2c1/C=N/NC(=O)c1sc(N)c(C#N)c1C	none
CN(C)c1ccc(N=Nc2ccccc2C(=O)OCC(=O)N(C)c2ccccc2)cc1	NR1D1 modulator 22.5 | Rev-erbA confirm 23.3
O=C(CCCC(=O)c1ccccc1)Nc1ccc(F)cc1	none
Cc1cccc(CSc2nc3c(cc2C#N)CCC3)c1	NR1D1 modulator 47.2 | Rev-erbA confirm 29.9
Cc1cc2oc(=O)cc(-c3ccccc3)c2c(C)c1-c1ccc(O)cc1	NR1D1 modulator 17 (no result: NR2E3 ag-1, VLA-4 inh) | Rev-erbA confirm inactive
COc1ccc(NC(=O)c2sc3nc(N4CCCC4)c4c(c3c2N)CC(C)(C)OC4)c(OC)c1	NR1D1 modulator 53 | Rev-erbA confirm 30 | RORg DNA counter inactive
CN(C(=O)COC(=O)c1cccc(F)c1)c1ccccc1	none
COc1ccc2c(-c3ccccc3)cc(SC(C)C(N)=O)nc2c1 (stereo not drawn)	NR1D1 modulator 19 | Rev-erbA confirm 18
CC1(C(=O)NS(=O)(=O)c2ccc(F)cc2F)CCN1C(=O)c1ccccc1 (stereo not drawn)	none (no result: NR2E3 ag-1, VLA-4 inh)
CCSc1nc2ccc(OC)cc2cc1C#N	none
COc1ccc(C(=O)Nc2cccc(OC)c2)cc1	none
CC(C)CCSc1nc(N)c(C#N)cc1C#N	NR1D1 modulator 104 | Rev-erbA confirm 96 | RORg DNA counter inactive
Cc1ccc(OCC(=O)Nc2ccc(Cl)cc2)c(-n2nc3ccccc3n2)c1	NR1D1 modulator 69 | Rev-erbA confirm inactive
Cc1ccc(/C=N/c2sc(Cc3ccccc3)c(C)c2C(N)=O)o1	NR1D1 modulator 29 | Rev-erbA confirm inactive
COc1cccc(OCc2nc3ccccc3[nH]2)c1	none
CCCOc1ccc(C2C(C(=O)c3cc4ccccc4o3)=C(O)C(=O)N2c2cc(C)on2)cc1OC (stereo not drawn)	none
C[C@H]1[C@@H](OC(=O)Nc2ccc(C#N)cc2)CC[C@@]23CCCN2C(=O)CCC[C@@H]13	none (no result: NR2E3 ag-1, VLA-4 inh, NR2E3 ag-2, PG9 Ab binder)
O=C1CN(c2nc(-c3ccccc3)c3ccccc3n2)c2ccccc2N1	NR1D1 modulator 34 | Rev-erbA confirm inactive
CC(NCC(=O)Nc1ccccc1C(=O)NC1CC1)c1ccco1 (stereo not drawn)	none (no result: NR2E3 ag-1, VLA-4 inh)
COc1ccc(OC)c(NC(=O)C2CCN(C(=O)C3CC(=O)N(c4ccc(C)cc4)C3)CC2)c1 (stereo not drawn)	none
Cc1ccc(OCC(=O)NNC(=O)CSc2ncnc3sc(C)c(C)c23)cc1	NR1D1 modulator 52 | Rev-erbA confirm inactive
O=C(Nc1nnc(CCc2ccccc2)s1)c1ccc(F)cc1	none
CN(CC(=O)Nc1cccc(Cl)c1)S(=O)(=O)c1ccc2c(c1)n(C)c(=O)c(=O)n2C	none
COc1ccc(NC(=O)CSc2nc(N)c(C#N)cc2C#N)cc1	NR1D1 modulator 61 | Rev-erbA confirm 65 | RORg DNA counter inactive
CCOC(=O)C1CCCN(C2=NC(=O)/C(=C/c3ccc(N(C)C)cc3)S2)C1 (stereo not drawn)	NR1D1 modulator 27 | Rev-erbA confirm inactive
CN(C)c1ccc(/C=C/c2cc[n+](C)cc2)cc1	NR1D1 modulator 28 | Rev-erbA confirm 44 | RORg DNA counter inactive
CSC1=C(C#N)C(c2ccccc2Cl)C2=C(N1)c1ccccc1C2=O (stereo not drawn)	NR1D1 modulator 62 | Rev-erbA confirm 20
COc1ccc(-c2cc(=O)c3c(O)cc(O[C@@H]4O[C@H](CO[C@H]5O[C@H](C)[C@@H](O)[C@H](O)[C@@H]5O)[C@@H](O)[C@H](O)[C@H]4O)cc3o2)cc1O	none (no result: NR2E3 ag-1, VLA-4 inh, NR2E3 ag-2, PG9 Ab binder)
O=C(O)c1cc2cc(Oc3ccccc3)ccc2[nH]1	none
CCCCCCSc1ccc(-c2nc3cc(C)ccn3c2NC2CCCCC2)cc1	NR1D1 modulator 19.9! (no result: NR2E3 ag-1) | Rev-erbA confirm inactive
CCc1ccc(OCC(=O)NNC(=O)CSc2ncnc3sc(C)c(C)c23)cc1	NR1D1 modulator 26 (no result: VLA-4 inh) | Rev-erbA confirm inactive
CN(CC(=O)Nc1cccc(Cl)c1)S(=O)(=O)/C=C/c1ccccc1	none (no result: NR2E3 ag-1, VLA-4 inh)

Screens from PubChem BioAssay.
